Results reported in paper PMC5435566 (Nature chemical biology, 2017).

Experiments:
Solubility = format: physicochemical
human LMPTP-A = target: T1, human LMPTP-A (Homo sapiens, UniProt P24666); assay: Isothermal titration calorimetry; format: binding
T1 sequence (P24666 1-158): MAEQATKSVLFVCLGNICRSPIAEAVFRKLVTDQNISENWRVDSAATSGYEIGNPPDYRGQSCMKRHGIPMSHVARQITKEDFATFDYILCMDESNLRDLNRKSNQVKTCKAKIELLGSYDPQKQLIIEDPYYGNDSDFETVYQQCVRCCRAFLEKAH
Method in brief: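 ITC was run at 23°C: 2 μl injections of 0.5 mM test compound into 50 μM human LMPTP-A, with or without 200 μM sodium orthovanadate to form the cysteine adduct. Tris runs used 10 mM Tris pH 7.5, 75 mM NaCl, 0.5 mM β-mercaptoethanol, 5% DMSO; parallel runs used phosphate buffer. Kd, ΔH and −TΔS were derived from the titrations.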

[1] = system: human LMPTP-A mutants (Y49, Y131, Y132); assay: Inhibition of LMPTP-A mutants, OMFP substrate; format: biochemical; settings: 0.4 mM OMFP, versus wild-type LMPTP-A
Method in brief: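 Wild-type and mutant human LMPTP-A were assayed with 0.4 mM OMFP in 50 mM Bis-Tris pH 6.0, 1 mM DTT, 0.01% Triton X-100 at 37°C across test-compound concentrations. OMFP hydrolysis was monitored continuously by fluorescence (ex 485/em 525 nm) and reported as % activity, from 3 independent experiments.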

[2] = system: insulin receptor (IR) tyrosine phosphorylation in HepG2 hepatocytes; assay: IR phosphorylation in HepG2 cells; format: cell-based, human; settings: 10 μM compound overnight, 10 nM insulin 5 min
Method in brief: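 HepG2 cells were grown in MEM with 10% FBS and pen/strep and confirmed mycoplasma-free. Cells were treated overnight with 10 μM test compound or DMSO in 0.1% FBS medium, then stimulated with 10 nM bovine insulin for 5 min at 37°C. Read-outs were anti-IRβ immunoprecipitation with pY1162/Y1163 Western blot (2 experiments) and pIRβ Y1150/Y1151 sandwich ELISA (5 experiments).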

solubility (Solubility)	Kd (human LMPTP-A; Tris buffer, no vanadate)	Kd (human LMPTP-A; phosphate buffer)	−TΔS (human LMPTP-A; Tris buffer, no vanadate)	−TΔS (human LMPTP-A; phosphate buffer)	Structure (SMILES)	inhibition of LMPTP-A mutated at Y49 and Y132 [1]	inhibition of LMPTP-A mutated at Y131 alone or in combination with Y49 and Y132 [1]	HepG2 IR phosphorylation after insulin stimulation [2]
highly soluble	8 ± 2 µM	10 ± 2 µM	-6.4 ± 0.3 kcal/mol	-5.6 ± 0.3 kcal/mol	N#Cc1ccccc1-c1cc(NCCCN2CCCCC2)c2ccccc2n1 [Compd. 18]	substantially reduced	completely abolished	
					c1ccc(-c2cc(SCCCN3CCCCC3)c3ccccc3n2)cc1 [Compd. 28]			had no effect
